Reference: ChEMBL document CHEMBL2040727, “Substituted thiazoles VI. Synthesis and antitumor activity of new 2-acetamido- and 2 or 3-propanamido-thiazole analogs” (2012)

Tested on: MDA-MB-468
Assay: Growth inhibition of human MDA-MB-468 cells at 10 uM after 48 hrs by coulter counter analysis
Type: functional
Conditions: MDA-MB-468, 48 h, read-out: GI
Summary of the method: (§1)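 Single-dose NCI 60-line panel screen of test compounds. Cells grown in RPMI 1640 with 10% FBS. Compounds dissolved in DMSO, then diluted in phosphate buffer saline (final DMSO below 1%). Wells run in duplicate at 6 × 10⁴ cells/ml. Controls held PBS and DMSO at matching dilutions. Incubation 48 h at 37 °C under humidified 5% CO2. Cells diluted tenfold in saline and counted by Coulter counter. Percent growth inhibition taken from mean-graph of treated-cell growth.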

| Compound | inhibition of growth at 10 µM |
| --- | --- |
| CCOC(=O)c1sc(NC(=O)C(C)N2CCCCC2)nc1C (stereo not drawn) | < 10% |

Tested on: not listed separately
Assay: Growth inhibition of human NCI-ADR-RES cells at 10 uM after 48 hrs by coulter counter analysis
Type: functional
Conditions: read-out: GI
Summary of the method: as §1

| Compound | inhibition of growth at 10 µM |
| --- | --- |
| CCOC(=O)c1sc(NC(=O)C(C)N2CCCCC2)nc1C (stereo not drawn) | < 10% |

Tested on: SW-620
Assay: Growth inhibition of human SW620 cells at 10 uM after 48 hrs by coulter counter analysis
Type: functional
Conditions: SW-620, 48 h, read-out: GI
Summary of the method: (§2)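 Single-dose screen in the NCI 60 cell line panel. Cells grown in RPMI 1640 with 10% FBS. Compounds dissolved in DMSO and diluted in phosphate buffered saline, final DMSO under 1%. Duplicate wells seeded from culture at 6 × 10⁴ cells/ml. Incubated 48 h at 37 °C, humidified, 5% CO2. Cells diluted tenfold in saline and Coulter-counted. Percent growth inhibition computed against PBS/DMSO controls.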

| Compound | inhibition of growth at 10 µM |
| --- | --- |
| CCOC(=O)c1sc(NC(=O)C(C)N2CCCCC2)nc1C (stereo not drawn) | < 10% |

Tested on: M14
Assay: Growth inhibition of human M14 cells at 10 uM after 48 hrs by coulter counter analysis
Type: functional
Conditions: M14, 48 h, read-out: GI
Summary of the method: as §1

| Compound | inhibition of growth at 10 µM |
| --- | --- |
| CCOC(=O)c1sc(NC(=O)C(C)N2CCCCC2)nc1C (stereo not drawn) | < 10% |

Tested on: IGROV-1
Assay: Growth inhibition of human IGROV1 cells at 10 uM after 48 hrs by coulter counter analysis
Type: functional
Conditions: IGROV-1, 48 h, read-out: GI
Summary of the method: as §1

| Compound | inhibition of growth at 10 µM |
| --- | --- |
| CCOC(=O)c1sc(NC(=O)C(C)N2CCCCC2)nc1C (stereo not drawn) | < 10% |

Tested on: SF-295
Assay: Growth inhibition of human SF295 cells at 10 uM after 48 hrs by coulter counter analysis
Type: functional
Conditions: SF-295, 48 h, read-out: GI
Summary of the method: as §1

| Compound | inhibition of growth at 10 µM |
| --- | --- |
| CCOC(=O)c1sc(NC(=O)C(C)N2CCCCC2)nc1C (stereo not drawn) | < 10% |

Tested on: RPMI-8226
Assay: Growth inhibition of human RPMI8226 cells at 10 uM after 48 hrs by coulter counter analysis
Type: functional
Conditions: RPMI-8226, 48 h, read-out: GI
Summary of the method: as §1

| Compound | inhibition of growth at 10 µM |
| --- | --- |
| CCOC(=O)c1sc(NC(=O)C(C)N2CCCCC2)nc1C (stereo not drawn) | < 10% |

Tested on: T47D
Assay: Growth inhibition of human T47D cells at 10 uM after 48 hrs by coulter counter analysis
Type: functional
Conditions: read-out: GI
Summary of the method: as §2

| Compound | inhibition of growth at 10 µM |
| --- | --- |
| CCOC(=O)c1sc(NC(=O)C(C)N2CCCCC2)nc1C (stereo not drawn) | < 10% |

Tested on: LOX IMVI
Assay: Growth inhibition of human LOXIMVI cells at 10 uM after 48 hrs by coulter counter analysis
Type: functional
Conditions: read-out: GI
Summary of the method: as §1

| Compound | inhibition of growth at 10 µM |
| --- | --- |
| CCOC(=O)c1sc(NC(=O)C(C)N2CCCCC2)nc1C (stereo not drawn) | < 10% |

Tested on: MDA-MB-435
Assay: Growth inhibition of human MDA-MB-435 cells at 10 uM after 48 hrs by coulter counter analysis
Type: functional
Conditions: MDA-MB-435, 48 h, read-out: GI
Summary of the method: as §1

| Compound | inhibition of growth at 10 µM |
| --- | --- |
| CCOC(=O)c1sc(NC(=O)C(C)N2CCCCC2)nc1C (stereo not drawn) | < 10% |

Tested on: OVCAR-4
Assay: Growth inhibition of human OVCAR4 cells at 10 uM after 48 hrs by coulter counter analysis
Type: functional
Conditions: OVCAR-4, 48 h, read-out: GI
Summary of the method: as §1

| Compound | inhibition of growth at 10 µM |
| --- | --- |
| CCOC(=O)c1sc(NC(=O)C(C)N2CCCCC2)nc1C (stereo not drawn) | < 10% |

Tested on: NCI-H322M
Assay: Growth inhibition of human NCI-H322M cells at 10 uM after 48 hrs by coulter counter analysis
Type: functional
Conditions: read-out: GI
Summary of the method: as §1

| Compound | inhibition of growth at 10 µM |
| --- | --- |
| CCOC(=O)c1sc(NC(=O)C(C)N2CCCCC2)nc1C (stereo not drawn) | < 10% |

Tested on: SN12C
Assay: Growth inhibition of human SN12C cells at 10 uM after 48 hrs by coulter counter analysis
Type: functional
Conditions: read-out: GI
Summary of the method: as §1

| Compound | inhibition of growth at 10 µM |
| --- | --- |
| CCOC(=O)c1sc(NC(=O)C(C)N2CCCCC2)nc1C (stereo not drawn) | < 10% |

Tested on: HOP-92
Assay: Growth inhibition of human HOP92 cells at 10 uM after 48 hrs by coulter counter analysis
Type: functional
Conditions: HOP-92, 48 h, read-out: GI
Summary of the method: as §1

| Compound | inhibition of growth at 10 µM |
| --- | --- |
| CCOC(=O)c1sc(NC(=O)C(C)N2CCCCC2)nc1C (stereo not drawn) | < 10% |

Tested on: not listed separately
Assay: Growth inhibition of human Hs 578T cells at 10 uM after 48 hrs by coulter counter analysis
Type: functional
Conditions: read-out: GI
Summary of the method: as §1

| Compound | inhibition of growth at 10 µM |
| --- | --- |
| CCOC(=O)c1sc(NC(=O)C(C)N2CCCCC2)nc1C (stereo not drawn) | < 10% |

Tested on: NCI-H226
Assay: Growth inhibition of human NCI-H226 cells at 10 uM after 48 hrs by coulter counter analysis
Type: functional
Conditions: NCI-H226, 48 h, read-out: GI
Summary of the method: as §1

| Compound | inhibition of growth at 10 µM |
| --- | --- |
| CCOC(=O)c1sc(NC(=O)C(C)N2CCCCC2)nc1C (stereo not drawn) | < 10% |

Tested on: BT-549
Assay: Growth inhibition of human BT549 cells at 10 uM after 48 hrs by coulter counter analysis
Type: functional
Conditions: BT-549, 48 h, read-out: GI
Summary of the method: as §1

| Compound | inhibition of growth at 10 µM |
| --- | --- |
| CCOC(=O)c1sc(NC(=O)C(C)N2CCCCC2)nc1C (stereo not drawn) | < 10% |

Tested on: MDA-MB-231
Assay: Growth inhibition of human MDA-MB-231 cells at 10 uM after 48 hrs by coulter counter analysis
Type: functional
Conditions: MDA-MB-231, 48 h, read-out: GI
Summary of the method: as §1

| Compound | inhibition of growth at 10 µM |
| --- | --- |
| CCOC(=O)c1sc(NC(=O)C(C)N2CCCCC2)nc1C (stereo not drawn) | < 10% |
